ChEMBL document CHEMBL5715959, “Inhibition of histone methyltransferase EZH2 in Schistosoma mansoni in vitro by GSK343 reduces egg laying and decreases the expression of genes implicated in DNA replication and noncoding RNA metabolism” (2018)
Calls of active or inactive are those of the source.

What was measured:
Schistosoma mansoni [1] = assay: Cytotoxicity against Schistosoma mansoni assessed as reduction in total ATP content at 20 uM incubated for 2 days by CellTiter-Glo Luminescent assay relative to control; type: functional; design: scale not given: the % may be the effect or the level left; settings: time 2 day
Summary of the method: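 Newly transformed schistosomula pre-cultured 16 h in M169 with 2% FBS, serotonin, hypoxanthine, hydrocortisone, triiodothyronine and antibiotics at 37°C, 5% CO2, then 100–120 per well exposed up to 5 days to compound or 0.1% DMSO. ATP in intact larvae read by luminescence, expressed as % of vehicle; three replicate experiments, two-way ANOVA.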

Schistosoma mansoni [2] = assay: Antischistosomal activity against adult Schistosoma mansoni assessed as decreased motility at 20 uM incubated for 48 hrs by inverted microscope analysis relative to control; type: functional; design: scale not given: the % may be the effect or the level left
Summary of the method: (§1)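 Paired adult worms were cultured in RPMI/10% FBS with antibiotics at 37°C, 5% CO2, with GSK343 or 0.1% DMSO. They were viewed by inverted microscope at 3, 6, 12, 24 and 48 h. Motility was scored on a 0–3 scale (3 full movement, 1.5 partial or immobile but alive, 0 dead); death meant no movement over more than 2 min. Pairing was recorded. Three experiments, each with 10 pairs; mean ± SD.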

Schistosoma mansoni [3] = assay: Antischistosomal activity against juvenile Schistosoma mansoni assessed as destroyed oral sucker at 20 to 50 uM incubated for 48 hrs by scanning electron microscopy analysis; type: functional, organism-based; settings: in the assay text read “at 50 uM” for “at 20 to 50 uM”
Summary of the method: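 Juvenile worms recovered by perfusion, five per well in supplemented RPMI (10% FBS, antibiotics, 37°C, 5% CO2), 2 h adaptation, then exposed 48 h to compound or 0.1% DMSO. Fixed in modified Karnovsky reagent (pH 7.4), washed in cacodylate buffer, post-fixed 1 h in 1% osmium tetroxide, ethanol-dehydrated, critical-point dried, gold-sputtered and imaged by scanning electron microscopy.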

Schistosoma mansoni [4] = assay: Antischistosomal activity against Schistosoma mansoni assessed as down-regulated FGFR substrate 3 mRNA level in schistosomula at 20 uM incubated for 48 hrs by RT-qPCR analysis; type: functional, organism-based
Summary of the method: (§2)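 Schistosomula (supplemented M169) or adult worms (supplemented RPMI) were treated 48 h with 20 μM GSK343 or 0.1% DMSO at 37°C, 5% CO2. qPCR normalizer genes were chosen from RNA-seq data as those with TPM >1 and a treated/control ratio of 0.9–1.1 that were not differentially expressed. Relative expression was calculated by comparative Ct; significance by t-test.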

Schistosoma mansoni [5] = assay: Antischistosomal activity against female Schistosoma mansoni assessed as down-regulated p14 mRNA level at 20 uM incubated for 48 hrs by RT-qPCR analysis; type: functional, organism-based
Schistosoma mansoni [6] = assay: Cytotoxicity against adult Schistosoma mansoni assessed as reduction in ATP quantification at 50 uM incubated for 48 hrs by CellTiter-Glo Luminescent assay relative to control; type: functional; design: scale not given: the % may be the effect or the level left
Summary of the method: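 Worm pairs in supplemented RPMI (10% FBS, 37°C, 5% CO2) exposed 48 h to compound or 0.1% DMSO. ATP measured by luminescence in freshly lysed worms and expressed as % of vehicle signal; three replicate experiments, 10 pairs each, mean ± SD.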

Schistosoma mansoni [7] = assay: Antischistosomal activity against female Schistosoma mansoni assessed as down-regulated p48 mRNA level at 20 uM incubated for 48 hrs by RT-qPCR analysis; type: functional, organism-based
Schistosoma mansoni [8] = assay: Antischistosomal activity against Schistosoma mansoni assessed as increased H3K27me1 level in schistosomula at 20 uM incubated for 48 hrs by Western blotting analysis; type: functional, organism-based
Summary of the method: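 About 10,000 schistosomula were treated 48 h with 20 μM GSK343 or vehicle, then sonicated in Triton X-100 lysis buffer with PMSF and protease inhibitors. Supernatant nuclear extract (BCA-quantified, 10 μg) was run on 15% SDS-PAGE and blotted to nitrocellulose. Blots were probed with mark-specific monoclonal antibodies, then IRDye secondaries; infrared imaging was used and signals were normalized to total H3. t-test.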

Schistosoma mansoni [9] = assay: Antischistosomal activity against Schistosoma mansoni assessed as down-regulated LDL receptor mRNA level in schistosomula at 20 uM incubated for 48 hrs by RT-qPCR analysis; type: functional, organism-based; summary of the method: as §2
Schistosoma mansoni [10] = assay: Antischistosomal activity against Schistosoma mansoni assessed as increased length of schistosomula at 20 uM incubated for 24 to 48 hrs by scanning electron microscopy analysis; type: functional; settings: time 24-48 hrs
Summary of the method: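 Newly transformed schistosomula were held 16 h in M169 with 2% FBS, serotonin, hypoxanthine, hydrocortisone, triiodothyronine and antibiotics at 37°C, 5% CO2, at 2,000 per well. They were then exposed to 20 μM GSK343 or 0.1% DMSO for 24 and 48 h. Fixation was modified Karnovsky (pH 7.4) with 1% osmium post-fix, then ethanol dehydration, critical-point drying, gold coating and SEM. Lengths came from three experiments, each with 20 schistosomula.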

Schistosoma mansoni [11] = assay: Antischistosomal activity against adult female Schistosoma mansoni assessed as decrease in number of eggs laid at 20 uM incubated for 24 to 48 hrs by […] analysis relative to control; type: functional; design: scale not given: the % may be the effect or the level left; settings: time 24-48 hrs
Schistosoma mansoni [12] = assay: Antischistosomal activity against female Schistosoma mansoni assessed as down-regulated ESP mRNA level at 20 uM incubated for 48 hrs by RT-qPCR analysis; type: functional, organism-based; summary of the method: as §2
Schistosoma mansoni [13] = assay: Cytotoxicity against Schistosoma mansoni assessed as decrease in viability at 20 uM incubated for 2 days relative to control; settings: time 2 day
Schistosoma mansoni [14] = assay: Antischistosomal activity against adult Schistosoma mansoni assessed as altered motility at 50 uM incubated for 12 hrs by inverted microscope analysis; type: functional, organism-based; summary of the method: as §1
Schistosoma mansoni [15] = assay: Antischistosomal activity against Schistosoma mansoni assessed as death of schistosomula at 10 to 50 uM incubated for 24 to 72 hrs by propidium iodide staining based fluorescence microscope analysis; type: functional, organism-based; settings: dose 10-50 µM, time 24-72 hrs
Summary of the method: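 Schistosomula were cultured in supplemented M169 with 10–50 μM GSK343 or 0.1% DMSO for 24, 48 and 72 h. A fresh well set was used per time point, with 2 μg/mL propidium iodide (dead) plus 0.5 μg/mL fluorescein diacetate (live) added. Parasites were read immediately by light and fluorescence microscopy; percent viable was computed against total parasites. About 3600 schistosomula per condition over four biological replicates; 70% ethanol served as positive control.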

Schistosoma mansoni [16] = assay: Antischistosomal activity against adult Schistosoma mansoni assessed as increased H3K27ac level at 20 uM incubated for 48 hrs by Western blotting analysis; type: functional, organism-based
Summary of the method: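 Fifty adult worm pairs were treated 48 h with 20 μM GSK343 or vehicle in supplemented RPMI/10% FBS, then lysed in Triton buffer. Nuclear pellets were acid-extracted overnight in 0.25 M HCl at 4°C and histones were TCA-concentrated. 10 μg went on 15% SDS-PAGE and nitrocellulose, probed with anti-H3K27me3, K9ac, K27ac or K4me3, then IRDye secondaries; infrared densitometry was normalized to anti-H3. Three biological replicates; t-test.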

Schistosoma mansoni [17] = assay: Antischistosomal activity against adult Schistosoma mansoni assessed as decreased motility incubated for 24 hrs by inverted microscope analysis relative to control; type: functional; design: scale not given: the % may be the effect or the level left; summary of the method: as §1
Schistosoma mansoni [18] = assay: Antischistosomal activity against female Schistosoma mansoni assessed as down-regulated Tyrosinase 2 mRNA level at 20 uM incubated for 48 hrs by RT-qPCR analysis; type: functional, organism-based; summary of the method: as §2

CCCc1cc(C)[nH]c(=O)c1CNC(=O)c1cc(-c2ccnc(N3CCN(C)CC3)c2)cc2c1cnn2C(C)C
<20%: Activity (Schistosoma mansoni [6]) | Activity (Schistosoma mansoni [13])
40%: Activity (Schistosoma mansoni [1]) | Activity (Schistosoma mansoni [11])
50%: Activity (Schistosoma mansoni [17])
~40%: Activity (Schistosoma mansoni [2])
1.1: fold change (FC) (Schistosoma mansoni [10])
active: Activity (Schistosoma mansoni [3]) | Activity (Schistosoma mansoni [4]) | Activity (Schistosoma mansoni [5]) | Activity (Schistosoma mansoni [7]) | Activity (Schistosoma mansoni [8]) | Activity (Schistosoma mansoni [9]) | Activity (Schistosoma mansoni [12]) | Activity (Schistosoma mansoni [14]) | Activity (Schistosoma mansoni [15]) | Activity (Schistosoma mansoni [16]) | Activity (Schistosoma mansoni [18])
